Reference: PMC3832945 (Molecular pharmaceutics, 2013)
Peptide text beside a SMILES is read from it.

Columns and labels:
[1] = system: Myeloperoxidase activity (a measure of neutrophil migration); assay: Myeloperoxidase; format: in vivo, mouse; conditions: for effect on MPO activity: 10 μM
Summary of the method: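 Jejunum or colon of wild-type and PepT1 knockout mice perfused in situ with Krebs–Ringer buffer (jejunum 0.067, colon 0.1 mL/min) for 30 min. Then 10 μM test compound, ± 50 mM GlyGly, for 4 h. MPO by o-dianisidine/H2O2 oxidation at pH 6.0, A460 over 2 min, reported as IU/g wet tissue. n = 5, mean ± SE, ANOVA/Tukey.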

PepT1 [2] = target: T1, PepT1 (Mus musculus, UniProt Q9JIP7); assay: In situ single-pass jejunal perfusion of [3H]fMet-Leu-Phe; format: in vivo
T1 sequence (Q9JIP7 1-709): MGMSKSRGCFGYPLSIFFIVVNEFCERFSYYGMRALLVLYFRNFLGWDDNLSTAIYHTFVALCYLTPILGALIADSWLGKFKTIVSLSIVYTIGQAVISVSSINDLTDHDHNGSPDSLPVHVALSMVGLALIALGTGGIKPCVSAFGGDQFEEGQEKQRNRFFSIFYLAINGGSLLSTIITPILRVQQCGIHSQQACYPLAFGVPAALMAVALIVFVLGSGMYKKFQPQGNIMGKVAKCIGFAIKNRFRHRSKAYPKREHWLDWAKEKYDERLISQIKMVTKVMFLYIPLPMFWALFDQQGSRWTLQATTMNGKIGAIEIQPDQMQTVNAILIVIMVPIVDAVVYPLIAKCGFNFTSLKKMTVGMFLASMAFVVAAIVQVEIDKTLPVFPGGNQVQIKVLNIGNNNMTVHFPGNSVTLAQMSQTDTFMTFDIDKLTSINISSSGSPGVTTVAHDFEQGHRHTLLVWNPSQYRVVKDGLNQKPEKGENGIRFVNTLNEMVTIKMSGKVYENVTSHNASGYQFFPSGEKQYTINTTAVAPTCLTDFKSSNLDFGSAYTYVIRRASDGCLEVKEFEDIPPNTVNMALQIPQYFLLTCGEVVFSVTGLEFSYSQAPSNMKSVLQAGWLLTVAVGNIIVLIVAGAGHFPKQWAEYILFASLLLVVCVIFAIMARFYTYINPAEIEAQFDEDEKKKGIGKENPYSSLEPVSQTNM

[3] = Exposure in portal vein during jejunal perfusion; format: in vivo, mouse; conditions: 90 min jejunal perfusion of 0.1 μM [3H-Phe]fMet-Leu-Phe, wild-type mice
Summary of the method: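 Wild-type jejunal single-pass perfusion with 2 μCi/ml (0.1 μM) [3H-Phe]-labelled tripeptide; portal venous blood drawn at 80–90 min. Intact tripeptide and [3H-Phe] measured by HPLC with radiochemical detection: isocratic 30% acetonitrile plus 0.1% TFA, 1.0 mL/min, ambient. Peaks assigned with radiolabelled standards.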

[4] = Metabolism in intestinal segments; format: in vitro ADME, mouse; conditions: wild-type mice, 0.8 mM, 5 min, 37 °C
Summary of the method: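 Wild-type intestinal pieces, 1 cm, opened longitudinally to expose the lumen. Incubated in PBS pH 7.4 with 0.8 mM test compound, 5 min, 37 °C, then iced and stopped with 10% TFA. Spun 12 000g, 5 min. Supernatant on reversed-phase C18 HPLC, UV 210 nm, 15–30% acetonitrile (0.1% TFA) gradient over 30 min. Parent and fragments identified with standards.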

PepT1 [5] = assay: Regional intestinal permeability; format: in vivo, mouse; conditions: colon, 0.1 μM
Summary of the method: (§1)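 Each region perfused separately in situ in fasted, pentobarbital-anaesthetised (40–60 mg/kg ip) wild-type and PepT1 knockout mice at 31 °C. Perfusate: 135 mM NaCl, 5 mM KCl, 10 mM MES pH 6.5, [14C]inulin, 2 μCi/ml (0.1 μM) labelled compound, 100 mM Phe, 0.1 mL/min. Outflow sampled every 10 min for 90 min and counted. Inulin-corrected steady-state Peff from parallel-tube model; n = 6.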

PepT1 [6] = target: T1, PepT1; assay: Regional intestinal permeability; format: in vivo
Summary of the method: as §1

[7] = Hydrolysis kinetics in jejunal homogenates; format: in vitro ADME, mouse; conditions: 0.4–100 μM, 1 min, 37 °C
Summary of the method: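 Jejunal mucosa scraped from wild-type or PepT1 knockout mice and homogenised in ice-cold PBS for 2 min. Spun at 12 000g for 15 min; supernatant protein at 0.5 mg/mL. Incubated with [3H-Phe]-labelled test compound at 0.4–100 μM, 1 min, 37 °C. Stopped with 10% TFA, HPLC with radiochemical detection. Rate from parent loss; Vmax and Km fitted; n = 4, mean ± SE.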

[8] = 50 mM inhibitor, jejunal perfusion, PepT1 knockout mice
[9] = 50 mM inhibitor, jejunal perfusion, wild-type mice

## NCC(=O)NCC(=O)O [GlyGly, glycylglycine] (H-Gly-Gly-OH)
[1]; jejunum, wild-type mice, 10 μM fMet-Leu-Phe + 50 mM GlyGly, 4 h
  effect of coperfused dipeptide on fMet-Leu-Phe-induced MPO activity: returned to control values

## NCC(=O)N1CCC[C@H]1C(=O)O [GlyPro, glycylproline] (H-Gly-Pro-OH)
PepT1 [2]
  Ki: 100 mM
PepT1 [2]; 50 mM inhibitor, 0.1 μM [3H]fMet-Leu-Phe, jejunal perfusion, wild-type mice
  reduction of fMet-Leu-Phe uptake by inhibitor: 33%
PepT1 [2]; [8]
  effect of inhibitor on permeability of fMet-Leu-Phe: but not in PepT1 knockout animals
PepT1 [2]; [9]
  effect of inhibitor on permeability of fMet-Leu-Phe: significantly reduced

## N[C@@H](Cc1c[nH]cn1)C(=O)O [L-histidine]
PepT1 [2]; [8]
  effect of inhibitor on permeability of fMet-Leu-Phe: no effect
PepT1 [2]; [9]
  effect of inhibitor on permeability of fMet-Leu-Phe: no effect

## CSCC[C@H](NC=O)C(=O)N[C@@H](CC(C)C)C(=O)N[C@@H](Cc1ccccc1)C(=O)O [fMet-Leu-Phe, N-formyl-methionyl-leucyl-phenylalanine]
[3]
  intact tripeptide in portal vein: no intact tripeptide was found
[4]; duodenum and jejunum
  hydrolysis in intestinal segments: substantial hydrolysis
[4]; ileum and colon
  hydrolysis in intestinal segments: only minor hydrolysis
PepT1 [5]
  effective permeability in PepT1 knockout versus wild-type mice: did not differ between the two genotypes
PepT1 [6]; duodenal, jejunal and ileal segments, on average
  residual permeability in PepT1 knockout relative to wild-type mice: ~10%
PepT1 [6]; duodenum, jejunum and ileum, 0.1 μM
  effective permeability in PepT1 knockout versus wild-type mice: considerably lower
[7]; PepT1 knockout mice
  Vmax of hydrolysis: 3.3 ± 0.1 nmol/mg/min
[7]; wild-type mice
  Vmax of hydrolysis: 3.2 ± 0.2 nmol/mg/min
[1]; colon, wild-type and PepT1 null mice, 4 h
  effect on MPO activity: without change
[1]; jejunum, PepT1 knockout mice, 4 h
  effect on MPO activity: no effect
[1]; jejunum, wild-type mice, 4 h perfusion of 10 μM fMet-Leu-Phe
  increase in MPO activity: about 2 fold
